Active and inactive are the calls of the source. The calls are words filed in the database; no cut-off is given here.
Tests used:
HepG2 = experiment: Cytotoxicity against human HepG2 cells at 30 uM after 48 hrs by MTS assay; assay type: cell-based; settings: hepg2, 48 h
How it was run: (§1)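 Cells seeded in 96-well plates and grown 24 h, then treated 48 h with compound dissolved in DMSO at a 30 μM working concentration. MTS (20 μL) added and incubated 2 h at 37 °C for viability read-out; method described as MTT assay.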

HeLa = experiment: Cytotoxicity against human HeLa cells at 30 uM after 48 hrs by MTS assay; assay type: cell-based; how it was run: as §1
HL-60 = experiment: Cytotoxicity against human HL60 cells at 30 uM after 48 hrs by MTS assay; assay type: cell-based; settings: hl-60, 48 h; how it was run: as §1
RPMI-8226 = experiment: Cytotoxicity against human RPMI8226 cells at 30 uM after 48 hrs by MTS assay; assay type: cell-based; settings: rpmi-8226, 48 h; how it was run: as §1
[1] = target: T1, Tyrosine-protein phosphatase non-receptor type 1 (Homo sapiens) (UniProt P18031); experiment: Inhibition of PTP1B (unknown origin) at 30 uM using p-nitrophenyl phosphate as substrate measured after 30 mins
T1 sequence (whole entry): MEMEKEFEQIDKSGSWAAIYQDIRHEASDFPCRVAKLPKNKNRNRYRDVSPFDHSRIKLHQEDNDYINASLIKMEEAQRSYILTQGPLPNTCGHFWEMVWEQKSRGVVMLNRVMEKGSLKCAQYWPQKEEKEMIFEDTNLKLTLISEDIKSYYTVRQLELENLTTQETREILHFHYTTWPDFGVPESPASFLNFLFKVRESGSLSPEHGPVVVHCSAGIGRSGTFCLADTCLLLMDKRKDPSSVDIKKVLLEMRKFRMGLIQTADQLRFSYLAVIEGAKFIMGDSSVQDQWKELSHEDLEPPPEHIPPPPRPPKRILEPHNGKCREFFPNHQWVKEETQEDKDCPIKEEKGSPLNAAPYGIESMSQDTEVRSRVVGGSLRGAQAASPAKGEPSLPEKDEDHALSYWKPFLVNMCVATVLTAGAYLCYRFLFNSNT
How it was run: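 30 nM PTP1B with 2 mM pNPP in 50 mM MOPS buffer, pH 6.5, with or without compound, 37 °C for 30 min. Stopped with 1 M NaOH; released pNP read at 405 nm absorbance. Oleanolic acid as positive control; IC50 from sigmoidal variable-slope dose-response fit.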

[2] = target: T2, Tyrosine-protein phosphatase non-receptor type 1 (Homo sapiens, UniProt P18031); experiment: Inhibition of PTP1B (unknown origin) using p-nitrophenyl phosphate as substrate measured after 30 mins
T2 sequence (P18031 whole entry): T1 sequence (whole entry)

## C=C1CCC[C@@]23OC4=C(C[C@]2(C)[C@@H](C)CC[C@]13C)C(=O)C(OC)=CC4=O
HepG2
  Activity: Non-Toxic
HeLa
  Activity: Non-Toxic
HL-60
  Activity: Non-Toxic
RPMI-8226
  Activity: Non-Toxic
[1]
  inhibition: inactive

## C=C1CCC[C@H]2[C@]3(C)Cc4oc(=O)cc(OC)c4[C@]3(C)CC[C@]12C
HepG2
  Activity: Non-Toxic
HeLa
  Activity: Non-Toxic
HL-60
  Activity: Non-Toxic
RPMI-8226
  Activity: Non-Toxic
[1]
  inhibition: inactive

## C=C1CCC[C@H]2[C@](C)(Cc3c(O)c(O)cc4nc(C)oc34)[C@@H](C)CC[C@]12C
HepG2
  Activity: Non-Toxic
HeLa
  Activity: Non-Toxic
HL-60
  Activity: Non-Toxic
RPMI-8226
  Activity: Non-Toxic
[2]
  IC50: 4.8 µM

## C=C1CCC[C@H]2[C@](C)(Cc3c(O)c(O)cc4ncoc34)[C@@H](C)CC[C@]12C [NAKIJINOL B]
HepG2
  Activity: Non-Toxic
HeLa
  Activity: Non-Toxic
HL-60
  Activity: Non-Toxic
RPMI-8226
  Activity: Non-Toxic
[1]
  inhibition: inactive

Source: ChEMBL document CHEMBL4130395, “Meroterpenoids with Protein Tyrosine Phosphatase 1B Inhibitory Activity from a Hyrtios sp. Marine Sponge” (J Nat Prod, 2017)
